This is one part of a sample in which hits are shown more often than they occur.
Insulin prom act: activators of insulin promoter-driven GFP, primary screen, imaging, TRM-6 cells, eGFP reporter, cell count | plate-scaled: unstimulated 0, stimulated control 100 | activation, % at 2 µM | 130,000 compounds, 0.81% hits;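 active = activation at 2 µM above a set limit, confirmed on inspection of the cell images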;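 note: share of cells whose green reporter signal exceeds an intensity cutoff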
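Material: Human fetal islet-derived TRM-6 cells with tamoxifen-inducible insulin promoter–eGFP reporter | Medium: Low-glucose (5.5 mM) medium with tamoxifen | Probe or stimulus: Tamoxifen inducer, 0.75 µM, in seeding medium | Schedule: Tamoxifen pre-incubation 15 h overnight, then compound exposure 48 h at 37 °C | Detection: High-content imaging of fixed cells with Hoechst nuclear stain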
* marks the source's active call; other numbers are inactive results; [ ] = remark or other dose.

SMILES | Insulin prom act
CCOc1ccc(N2C(=O)/C(=C/c3cccs3)N(C)C2=S)cc1 | 0
CCCOC(=O)CCCCCCCCC(O)CN1CCCCC1 (centres undefined) | 0
CC(=O)c1cc(F)c(N2CCN(C(=O)COc3ccccc3F)CC2)cc1C | 7
C=C(C)CC(NCCc1ccccc1)c1ccco1 (centres undefined) | 669*[fluoresces]
COc1ccc(/C=C/C2=NN(Cc3ccccc3)C(=O)CC2)cc1 | 388*
Cc1cc(C(F)(F)F)nn1CC(=O)N(C)C1CCCCC1 | -7
O=C(Oc1ccc(N(Cc2cccs2)C2=NS(=O)(=O)c3ccccc32)cc1)c1ccccc1F | -7
O=c1ccccn1CCOc1ccccc1Cl | 0
O=C(N/C(=C/c1cccs1)C(=O)N1CCCCCC1)c1ccccc1 | 252
CCc1c(C)c(C#N)c2nc3ccccc3n2c1Cl | 153
O=C(Nc1ncc2c(n1)CC(c1ccco1)CC2=O)c1ccccc1 (centres undefined) | 7
CCOc1cccc(N2C(=O)CC(N3CCN(c4ccc(S(=O)(=O)CC)cc4)CC3)C2=O)c1 (centres undefined) | 80*
Clc1ccccc1Nc1nc(-c2cccnc2)cs1 | 358*
COC(=O)C1=C(C)N(CCc2c[nH]c3ccccc23)C(=O)/C1=C\N(C)C | 409*
COc1ccc(-c2nc(CS(=O)CC(=O)NCCCN3CC(C)CC(C)C3)c(C)o2)cc1OC (centres undefined) | -7
CCOc1ccccc1N1CCN(CC(=O)N(CC(C)C)c2c(N)n(CC(C)C)c(=O)[nH]c2=O)CC1 | 10
O=C1Nc2ccccc2/C1=N\c1sc2c(c1C(=O)Nc1ccccc1)CCCC2 | 119
S=C(NCCc1ccccc1)NC1CC2CCC(C1)N2Cc1ccccc1 (centres undefined) | 0
Cc1cccc(C)c1N(CC(=O)N1CCN(c2ccccc2F)CC1)S(C)(=O)=O | 7
Cc1[nH]c2ccccc2c1Cc1nnc(SCCC#N)o1 | 0
COc1cccc(CNc2ccc([N+](=O)[O-])c(NCC(=O)O)n2)c1 | 0
O=C(CCCCCNC(=O)c1ccccc1)C[N+](=O)[O-] | 8
O=C(Nc1ccc(-n2cccc2)cc1)C1CC1 | 0
COc1ccc(/C=C\C(=O)CC(O)(c2ccccc2)C(F)(F)F)cc1 (centres undefined) | 6
CCCC(=O)NC(c1ccco1)c1cc([N+](=O)[O-])c2cccnc2c1O (centres undefined) | 7
SMILES | Insulin prom act
C=CCNC(=S)N1CCC(C(=O)c2ccc(OC)cc2)CC1 | 3
CCCCNC(=O)COc1ccccc1[N+](=O)[O-] | -7
CCN1CCCC1CNCc1ccccc1OCc1ccc(F)cc1 (centres undefined) | 97*
CCC1CCCCN1CCCNC(=O)C1CCN(S(=O)(=O)N2CCCCC2)CC1 (centres undefined) | 215*
COc1cc(NC(=O)c2cccc(C)c2)c(Cl)cc1[N+](=O)[O-] | 0
C=C(C)CNC(=S)NNC(=O)c1ccc(Br)cc1 | 3
CCOC(=O)c1c(NC(=O)CN2CCOCC2)sc(C(=O)NC)c1C | -7
Cc1[nH]nc(Sc2ccccn2)c1[N+](=O)[O-] | 8
CCOC(=O)c1c(C)sc2c1N(C(=O)CN1CCOCC1)c1cc(Cl)ccc1S2 | 162
CCOc1ccc2[nH]c(=O)c(CN(CCc3ccccc3)C(=O)c3cnccn3)cc2c1 | 0
CN(CC(=O)NC1CCCc2ccccc21)S(=O)(=O)c1cccs1 (centres undefined) | 0
COC(=O)c1sc(NC(=O)C2CCCO2)c(C(=O)OC)c1C (centres undefined) | 428*
Cc1nc(N2CCN(S(=O)(=O)c3ccccc3)CC2)c2cc(-c3ccccc3)sc2n1 | 81*
N=c1n(Cc2ccccc2)c2ccccc2n1CC(O)c1ccco1 (centres undefined) | 0
CC(C)CCNC(=O)CCn1c(=S)oc2ccccc21 | 0
COc1ccc(C)cc1NC(=O)C(NC(=O)c1cc(OC)c(OC)c(OC)c1)C(C)C (centres undefined) | 433*
CC(C)(C)NC(=O)/C(=C/c1ccccc1F)NC(=O)c1ccc([N+](=O)[O-])cc1 | 0
Cc1ccc(N2C(=O)NC(NC(=O)C3CC3)(C(F)(F)F)C2=O)cc1 (centres undefined) | -7
NC(=O)C1CCN(CC(=O)NC2CCCc3ccccc32)CC1 (centres undefined) | -4
CN(c1cccc(NC(=O)COc2ccc(Cl)cc2Cl)c1)S(C)(=O)=O | -6
Cc1oc2ccc(NS(=O)(=O)c3ccccc3)cc2c1C(=O)Nc1ccccc1 | -3
O=C(CCn1cnc2ccccc2c1=O)Nc1nc2c(s1)CCCC2 | 510*
O=C(c1sc2cccc(F)c2c1Cl)N1CCN(c2ncccn2)CC1 | 4
COC(=O)CN1C(=O)S/C(=C/c2cc(C)n(C)c2C)C1=O | -4
CCc1c(C)c(C#N)c2nc3ccccc3n2c1NCC1CCCO1 (centres undefined) | 79*
Cc1cccc(C(=O)N[C@H](C(=O)OCC(=O)NC2CCS(=O)(=O)C2)C(C)C)c1 (some centres undefined) | 0
Cc1cc(NC(=O)CCC(=O)N(c2ccccc2)C(C(=O)NC2CCCC2)c2cccs2)no1 (centres undefined) | 118
COc1ccc(CNC(=O)CN2C(=O)NC3(CCCCCC3)C2=O)cc1OC | 244*
S=C(NCCc1ccccc1)NCc1cccs1 | -8
CC(=O)c1ccccc1NCC(=O)Nc1ccc(C)cc1 | 5

Screens: PubChem BioAssay, Columbia University Molecular Screening Center
